Reference: ChEMBL document CHEMBL1152322, “Evaluating indole-related derivatives as precursors in the directed biosynthesis of diazepinomicin analogues” (2009)
≈ marks a conversion by molar mass, not a printed value.

Legend:
Type in all cases: functional
[1] = tested on: Enterococcus faecium; assay: Antimicrobial activity against vancomycin-resistant Enterococcus faecium 379 NC12204 after 18 hrs by broth dilution method; conditions: Enterococcus faecium, 379, 18 h
Procedure, shortened: (§1)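 MIC by broth dilution following NCCLS recommendations, Mueller-Hinton II medium; inoculum 5 × 10^5 cfu/mL; antibiotic range 128-0.0625 µg/mL; microtiter plates incubated 18 h at 35 °C in ambient air; MIC read after incubation.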

[2] = tested on: Staphylococcus aureus; assay: Antimicrobial activity against Staphylococcus aureus 375 ATCC 3538p after 18 hrs by broth dilution method; conditions: Staphylococcus aureus, 375, 18 h
Procedure, shortened: (§2)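 MIC by broth dilution per NCCLS recommendations in Mueller-Hinton II medium. Inoculum 5 × 10^5 cfu/mL, antibiotic concentrations 128-0.0625 µg/mL. Microtiter plates incubated 18 h at 35 °C in ambient air. MIC read at end of incubation.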

[3] = tested on: Candida albicans; assay: Antimicrobial activity against Candida albicans 54 CA300 after 18 hrs by broth dilution method; conditions: Candida albicans, 54, 18 h; procedure, shortened: as §2
[4] = tested on: Escherichia coli; assay: Antimicrobial activity against Escherichia coli 389 GC4560 expressing imp after 18 hrs by broth dilution method; conditions: Escherichia coli, 389, 18 h; procedure, shortened: as §2
[5] = tested on: Escherichia coli; assay: Antimicrobial activity against Escherichia coli 442 GC4559 after 18 hrs by broth dilution method; conditions: Escherichia coli, 442, 18 h; procedure, shortened: as §2
[6] = tested on: Enterococcus faecium; assay: Antimicrobial activity against Enterococcus faecium 436 ID3151 after 18 hrs by broth dilution method; conditions: Enterococcus faecium, 436, 18 h; procedure, shortened: as §2
[7] = tested on: Staphylococcus aureus; assay: Antimicrobial activity against methicillin-resistant Staphylococcus aureus 310 SSC8224 after 18 hrs by broth dilution method; conditions: Staphylococcus aureus, 310, 18 h; procedure, shortened: as §1

Structure (SMILES)	MIC [1] [µg/mL]	MIC [2] [µg/mL]	MIC [3] [µg/mL]	MIC [4] [µg/mL]	MIC [5] [µg/mL]	MIC [6] [µg/mL]	MIC [7] [µg/mL]
CC(C)=CCC/C(C)=C/CC/C(C)=C/CN1C(=O)c2cccc(O)c2Nc2c(O)cc(O)cc21 [DIAZEPINOMICIN]	32 (≈ 69.2 µM)	16 (≈ 34.6 µM)	> 128	> 128	> 128	64 (≈ 138 µM)	8 (≈ 17.3 µM)
CC(C)=CCC/C(C)=C/CC/C(C)=C/CN1C(=O)c2ccc(F)c(O)c2Nc2c(O)cc(O)cc21	32 (≈ 66.6 µM)	32 (≈ 66.6 µM)	> 128	> 128	> 128	32 (≈ 66.6 µM)	16 (≈ 33.3 µM)
CC(C)=CCC/C(C)=C/CC/C(C)=C/CN1C(=O)c2cc(F)cc(O)c2Nc2c(O)cc(O)cc21	16 (≈ 33.3 µM)	16 (≈ 33.3 µM)	> 128	> 128	> 128	32 (≈ 66.6 µM)	8 (≈ 16.6 µM)
